According to ChEMBL document CHEMBL3758106, “Antitumor Activity of Americanin A Isolated from the Seeds of Phytolacca americana by Regulating the ATM/ATR Signaling Pathway and the Skp2-p27 Axis in Human Colon Cancer Cells” (J Nat Prod, 2015):
pIC50: −log10 of the molar value.

Experiments:
HCT-116 [1] = assay: Induction of reactive oxygen species in human HCT116 cells at 1 mM after 48 hrs by DCFH-DA staining-based flow cytometric analysis (reference value: 5.1%); format: functional
Procedure, shortened: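 HCT116 cells seeded overnight, then exposed to test compounds, alone or with NAC, for 48 h in complete medium. Loaded with 20 μM DCFH-DA for 30 min; intracellular ROS in 20 000 cells per group read by flow cytometry as histograms.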

HCT-116 [2] = assay: Induction of apoptosis in human HCT116 cells assessed as dead cells at 1 mM after 48 hrs by annexin V-FITC/propidium iodide staining-based flow cytometric analysis (reference value: 4.2%); format: functional
HCT-116 [3] = assay: Induction of apoptosis in human HCT116 cells assessed as late apoptotic cells at 1 mM after 48 hrs by annexin V-FITC/propidium iodide staining-based flow cytometric analysis (reference value: 7.2%); format: functional
HCT-116 [4] = assay: Induction of apoptosis in human HCT116 cells assessed as viable cells at 1 mM after 48 hrs by annexin V-FITC/propidium iodide staining-based flow cytometric analysis (reference value: 87.4%); format: functional; conditions: HCT-116, 48 h, read-out: Activity
HCT-116 [5] = assay: Induction of apoptosis in human HCT116 cells assessed as early apoptotic cells at 1 mM after 48 hrs by annexin V-FITC/propidium iodide staining-based flow cytometric analysis (reference value: 1.1%); format: functional
[6] = Antiproliferative activity against human HCT116 cells after 24 to 72 hrs by SRB assay; format: functional, cell-based; conditions: HCT-116
Procedure, shortened: (§1)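 Cells grown in 96-well plates (RPMI 1640; MRC-5 in MEM, 10% FBS, antibiotics) with compound […]; fixed in 10% TCA 30 min at 4 °C, stained 0.4% SRB in 1% acetic acid 1 h, dye dissolved in 10 mM Tris pH 10.0, A515 read; viability as % of solvent control, IC50 by nonlinear regression; mean of three independent experiments.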

[7] = Antiproliferative activity against human HCT116 cells assessed as cell viability after 24 hrs by SRB assay; format: functional, cell-based; conditions: HCT-116, 24 h
Procedure, shortened: (§2)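 HCT116 cells in 96-well plates exposed 24, 48 or 72 h; TCA fixation, 0.4% SRB staining, dye solubilised in 10 mM Tris pH 10.0, absorbance at 515 nm; viability relative to solvent-treated control.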

[8] = Antiproliferative activity against human HCT116 cells assessed as cell viability after 48 hrs by SRB assay; format: functional, cell-based; conditions: HCT-116, 48 h; procedure, shortened: as §2
[9] = Antiproliferative activity against human HCT116 cells assessed as cell viability after 72 hrs by SRB assay; format: functional, cell-based; conditions: HCT-116, 72 h; procedure, shortened: as §2
[10] = Antiproliferative activity against p53-null human HCT116 cells assessed as cell viability after 72 hrs by SRB assay; format: functional, cell-based; conditions: HCT-116, 72 h
Procedure, shortened: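 p53 wild-type and p53-null HCT116 cells in 96-well plates treated 72 h; SRB assay (TCA fix, SRB stain, Tris pH 10.0 solubilisation, A515); viability vs solvent control, IC50 by nonlinear regression.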

A549 = assay: Antiproliferative activity against human A549 cells after 24 to 72 hrs by SRB assay; format: functional, cell-based; procedure, shortened: as §1
CAKI-1 = assay: Antiproliferative activity against human CAKI-1 cells after 24 to 72 hrs by SRB assay; format: functional, cell-based; procedure, shortened: as §1
K562 = assay: Antiproliferative activity against human K562 cells after 24 to 72 hrs by SRB assay; format: functional, cell-based; procedure, shortened: as §1
MRC5 = assay: Cytotoxicity against human MRC5 cells after 24 to 72 hrs by SRB assay; format: cell-based; procedure, shortened: as §1
[11] = Antitumor activity against human HCT116 cells xenografted in nude mouse assessed as tumor growth inhibition at 10 mg/kg, ip administered once per week measured on day 41; format: functional; conditions: HCT-116, ip, 984 h, read-out: TGI
Procedure, shortened: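 Nude mice given 2 × 10^6 HCT116 cells subcutaneously in flank; at ~120 mm3 randomised, six per group; ip dosing in 200 μL, test agent 5 or 10 mg/kg three times weekly, irinotecan 10 mg/kg once weekly; tumour volume measured twice weekly to day 41; body weight tracked for toxicity.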

SW480 = assay: Antiproliferative activity against human SW480 cells after 24 to 72 hrs by SRB assay; format: functional, cell-based; procedure, shortened: as §1
[12] = Antiproliferative activity against human HCT15 cells after 24 to 72 hrs by SRB assay; format: functional, cell-based; conditions: HCT-15; procedure, shortened: as §1
RKO = assay: Antiproliferative activity against human RKO cells after 24 to 72 hrs by SRB assay; format: functional, cell-based; procedure, shortened: as §1

SMILES: CC(=O)N[C@@H](CS)C(=O)O [ACETYLCYSTEINE]
- Activity (HCT-116 [1]): 6%
- Activity (HCT-116 [2]): 4.9%
- Activity (HCT-116 [3]): 8.5%
- viability at 1000 µM (HCT-116 [4]): 85.6%
- Activity (HCT-116 [5]): 1.1%

SMILES: O=C/C=C/c1ccc2c(c1)[C@@H](CO)[C@H](c1ccc(O)c(O)c1)O2
- pIC50 [6]: 4.98

SMILES: COc1ccc([C@@H]2Oc3ccc(/C=C/C=O)cc3O[C@H]2CO)cc1OC
- pIC50 [6]: 5.40

SMILES: O=C/C=C/c1ccc2c(c1)O[C@@H](CO)[C@H](c1ccc3c(c1)O[C@@H](CO)[C@H](c1ccc(O)c(O)c1)O3)O2
- pIC50 [6]: 4.96

SMILES: COc1ccc([C@@H]2Oc3ccc(C=O)cc3O[C@H]2CO)cc1OC
- pIC50 [6]: < 4.00

SMILES: COc1cc([C@@H]2c3cc4c(cc3[C@@H](O[C@@H]3O[C@@H]5CO[C@@H](C)O[C@H]5[C@H](O)[C@H]3O)[C@H]3COC(=O)[C@H]23)OCO4)cc(OC)c1O [ETOPOSIDE]
- pIC50 [7]: < 4.70
- pIC50 [8]: 5.64
- pIC50 [9]: 6.52
- pIC50 [10]: 5.51
- pIC50 (A549): 6.10
- pIC50 (CAKI-1): 5.96
- pIC50 (K562): 5.17
- pIC50 [6]: 5.48
- pIC50 (MRC5): < 4.70

SMILES: CC(=O)/C=C/C=C/c1ccc2c(c1)O[C@@H](CO)[C@H](c1ccc(O)c(O)c1)O2
- pIC50 [6]: < 4.00

SMILES: CCc1c2c(nc3ccc(OC(=O)N4CCC(N5CCCCC5)CC4)cc13)-c1cc3c(c(=O)n1C2)COC(=O)[C@]3(O)CC [IRINOTECAN]
- inhibition in vivo at 10 mg/kg [11]: 68.6%
- pIC50 [6]: 5.70
- pIC50 (SW480): 4.91
- pIC50 [12]: 5.07
- pIC50 (RKO): 5.21

SMILES: COc1ccc([C@@H]2Oc3ccc(/C=C/C=O)cc3O[C@H]2COC(C)=O)cc1OC
- pIC50 [6]: 5.25
